Data as given in ChEMBL document CHEMBL1817635, “Ellipticines and 9-acridinylamines as inhibitors of D-alanine:D-alanine ligase” (Bioorg Med Chem, 2011).
pIC50: −log10 of the molar value. In brackets after ≈: the same amount, converted by molar mass.

Columns and labels:
Escherichia coli [1] = assay: Inhibition of Escherichia coli DdlB assessed as residual activity of the enzyme assessed as orthophosphate formation at 250 uM after 20 mins by malachite green reagent method
Summary of the method: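 Purified His-tagged E. coli DdlB, diluted in 50 mM Hepes pH 7.2 with 1 mM DTT. Reaction at 37 °C in 50 mM Hepes pH 8.0, 3.25 mM MgCl2, 6.5 mM (NH4)2SO4, D-Ala, ATP and 5% DMSO. Incubated 20 min, then malachite green reagent added and A650 read after 5 min. Duplicates, with parallel testing in 0.005% Triton X-114.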

[2] = Inhibition of Escherichia coli DdlB assessed as residual activity of the enzyme assessed as orthophosphate formation after 20 mins by malachite green reagent method
Escherichia coli [3] = assay: Antimicrobial activity against Escherichia coli 1411 after 18 hrs by broth microdilution method; format: functional; settings: Escherichia coli, 1411, 18 h
Escherichia coli [4] = assay: Antimicrobial activity against AcrAB-deficient Escherichia coli SM1411 after 18 hrs by broth microdilution method; format: functional; settings: SM1411, 18 h
Staphylococcus aureus [5] = assay: Antimicrobial activity against Staphylococcus aureus SH1000 after 18 hrs by broth microdilution method; format: functional; settings: SH1000, 18 h
Staphylococcus aureus [6] = assay: Effect on membrane integrity in Staphylococcus aureus SH1000 at four times MIC after 10 mins by BacLight assay; format: functional
Staphylococcus aureus [7] = assay: Antimicrobial activity against Staphylococcus aureus 8325-4 after 18 hrs by broth microdilution method; format: functional; settings: 8325-4, 18 h
Summary of the method: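 Broth microdilution MIC following British Society for Antimicrobial Chemotherapy guidelines, run against S. aureus […] 8325-4.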

| SMILES | Activity (Escherichia coli [1]) [%] | pIC50 [2] | MIC (Escherichia coli [3]) [µg/mL] | MIC (Escherichia coli [4]) [µg/mL] | MIC (Staphylococcus aureus [5]) [µg/mL] | MIC (Staphylococcus aureus [7]) [µg/mL] | Activity (Staphylococcus aureus [6]) [%] |
| --- | --- | --- | --- | --- | --- | --- | --- |
| COc1ccc2nc3cc(Cl)ccc3c(NCCNc3c4ccc(Cl)cc4nc4ccc(OC)cc34)c2c1 | 27 |  |  |  |  |  |  |
| COc1ccc2nc3cc(Cl)ccc3c(Nc3ccc(O)c(CN(CCCl)CCCl)c3)c2c1 | 22 |  |  |  |  |  |  |
| Cc1c2ccncc2c(C)c2c1[nH]c1cc(F)ccc12 |  | 3.99 | > 256 | 8 (≈ 30.3 µM) | 4 (≈ 15.1 µM) |  | 42.8 |
| Cc1c2cnccc2c(C)c2c1c1cc(Br)ccc1n2C |  | 3.53 |  |  |  |  |  |
| CCN(CC)Cc1cc2[nH]c3c4ccc(Cl)cc4ncc3c2cc1OC.Cl.Cl.Cl |  | 3.48 | > 256 | > 256 | > 256 |  |  |
| COc1ccc2nc3cc(Cl)ccc3c(Nc3ccc(O)c(CN4CCN(C)CC4)c3)c2c1 |  | 3.79 | > 256 | 64 (≈ 138 µM) |  | 32 (≈ 69.1 µM) | 48.7 |
| COc1ccc2c(c1)c1c(C)c3cnccc3c(C)c1n2C |  | 3.74 |  |  |  |  |  |
| CCN(CC)Cc1cc(Nc2c3ccc(Cl)cc3nc3c(OC)ccc(Cl)c23)ccc1O | 40 | 3.92 | > 256 | > 256 | > 256 |  |  |
| Cc1c2ccncc2c(C)c2c1[nH]c1ccc(O)cc12 |  | 3.72 | 16 (≈ 61 µM) | 8 (≈ 30.5 µM) | 8 (≈ 30.5 µM) |  | 71.9 |
| CCN(CC)Cc1cc2[nH]c3c4ccc(Cl)cc4ncc3c2cc1OC |  | 3.21 | 256 (≈ 696 µM) | 32 (≈ 87 µM) | 256 (≈ 696 µM) |  |  |
| COc1cc2c(cc1CN(C)C)[nH]c1c3ccc(Cl)cc3ncc21 |  |  | 128 (≈ 377 µM) | 32 (≈ 94.2 µM) | 256 (≈ 753 µM) |  |  |
| CCc1cccc2c1[nH]c1c(C)c3ccncc3c(C)c12 |  | 3.90 | > 256 | > 256 | 8 (≈ 29.2 µM) |  | 34.2 |
| C=CCc1cc(Nc2c3ccc(Cl)cc3nc3ccc(OC)cc23)cc(CN(CC)CC)c1O | 27 | 3.79 | > 256 | > 256 | 32 (≈ 67.2 µM) |  | 47.7 |
| CCCCCCCCN(CCCCCCCC)Cc1cc(Nc2c3ccc(Cl)cc3nc3ccc(OC)cc23)ccc1O | 86 |  |  |  |  |  |  |
| CCN(CC)Cc1cc(Nc2c3ccc(Cl)cc3nc3ccc(OC)cc23)ccc1O | 46 | 3.49 | 256 (≈ 587 µM) | 128 (≈ 294 µM) | 128 (≈ 294 µM) |  |  |
| COc1ccc2nc3cc(Cl)ccc3c(Nc3ccc(C(O)CCN(C)C)cc3)c2c1 (configuration not stated) | 38 | 3.87 | > 256 | 128 (≈ 294 µM) | 256 (≈ 587 µM) |  |  |

Continued by rising pIC50 [2], values first:

| Activity (Escherichia coli [1]) [%] | pIC50 [2] | MIC (Escherichia coli [3]) [µg/mL] | MIC (Escherichia coli [4]) [µg/mL] | MIC (Staphylococcus aureus [5]) [µg/mL] | MIC (Staphylococcus aureus [7]) [µg/mL] | SMILES | Activity (Staphylococcus aureus [6]) [%] |
| --- | --- | --- | --- | --- | --- | --- | --- |
| 20 | 3.99 | 256 (≈ 590 µM) | 256 (≈ 590 µM) | 64 (≈ 147 µM) |  | COc1ccc2nc3cc(Cl)ccc3c(Nc3ccc(O)c(CN4CCCC4)c3)c2c1 |  |
| 13 | 4.05 | > 256 | > 256 | 256 (≈ 541 µM) |  | COc1cc(NCCCNc2c3ccc(Cl)cc3nc3ccc(OC)cc23)c2ncccc2c1 |  |
|  | 4.05 | > 256 | > 256 | > 256 |  | Cc1c2cnccc2c(C)c2c1c1ccc(F)cc1n2C |  |
|  | 4.05 | 256 | 4 | 64 |  | CC(=O)[O-].COc1ccc2[nH]c3c(C)c4cc[n+](C)cc4c(C)c3c2c1 |  |
|  | 4.07 | > 256 | 16 (≈ 49.2 µM) | 16 (≈ 49.2 µM) |  | Cc1c2ccncc2c(C)c2c1[nH]c1ccc(Br)cc12 | 49.6 |
|  | 4.15 | 32 (≈ 96 µM) | 8 (≈ 24 µM) |  | 32 (≈ 96 µM) | COc1ccc2c(c1)c1c(C)c3cnccc3c(C)c1n2CCCN |  |
|  | 4.19 | 256 | 8 | 32 |  | COc1ccc2[nH]c3c(C)c4cc[n+](C)cc4c(C)c3c2c1.[I-] | 16 |
|  | 4.19 | > 256 | 4 | > 256 |  | Cc1c2cc[n+](C)cc2c(C)c2c1[nH]c1cc(F)ccc12.[I-] |  |
|  | 4.22 | > 256 | > 256 | > 256 |  | COc1ccc2[nH]c3c(C)c4ccncc4c(C)c3c2c1 |  |
|  | 4.34 | 64 | 4 | 16 |  | Cc1c2cc[n+](C)cc2c(C)c2c1[nH]c1ccccc12.[I-] | 37.3 |
|  | 4.44 | 32 | 1 | 2 |  | Cc1c2c[n+](C)ccc2c(C)c2c1c1cc(Br)ccc1n2C.[I-] | 42.4 |
| 25 | 4.49 | > 256 | > 256 | > 256 |  | COc1cc(Nc2c3ccc(Cl)cc3nc3ccc(OC)cc23)c2ncccc2c1 |  |
|  | 4.64 | 16 | 4 | 8 |  | Cc1c2cc[n+](C)cc2c(C)c2c1[nH]c1ccc(Br)cc12.[I-] | 29.8 |
